ChEMBL document CHEMBL1165950, “Design and synthesis of new potent anticancer pyrazoles with high FLT3 kinase inhibitory selectivity” (Bioorg Med Chem, 2010)

Tests used:
Type in all cases: functional
BT-549 = test: Cytotoxicity against human BT549 cells assessed as cell growth at 0.001 uM after 48 hrs by sulforhodamine B assay; settings: BT-549, 48 h, read-out: Activity
Procedure, shortened: (§1)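 NCI-60 five-dose screen. Cells were grown in RPMI 1640 with 5% FBS and 2 mM L-glutamine, plated at 5000–40,000 cells/well and preincubated for 24 h. Time-zero plates were TCA-fixed. DMSO-solubilized drug was added at five concentrations (10-fold or ½-log serial dilutions) for 48 h at 37 °C, 5% CO2. Cells were TCA-fixed, stained with 0.4% SRB and read at 515 nm. Percent growth used time-zero, control and test absorbances.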

HT-29 [1] = test: Growth inhibition of human HT-29 cells after 48 hrs by sulforhodamine B assay; settings: HT-29, 48 h; for CC50: read-out: LC50 (the source's name)
Procedure, shortened: (§2)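 NCI 60-cell screen, five-dose mode. Cells grown in RPMI 1640 with 5% FBS and 2 mM L-glutamine and plated at 5000-40,000 cells/well according to doubling time. After 24 h preincubation, a Tz plate was TCA-fixed. Five concentrations (10-fold or 1/2 log dilutions) were applied for 48 h at 37 °C. SRB staining read at 515 nm. IC50 taken from [(Ti-Tz)/(C-Tz)]×100 = 50.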

HCT-15 = test: Cytotoxicity against human HCT15 cells assessed as cell growth at 10 uM; settings: read-out: Activity
Procedure, shortened: (§3)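 Single-dose NCI-60 screen at 10 µM. Cells were grown in RPMI 1640 with 5% FBS and 2 mM L-glutamine, then treated for 48 h at 37 °C. Protein was measured by SRB staining with absorbance at 515 nm. Percentage growth was recorded, and inhibition percentage was calculated as 100 minus growth percentage.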

SNB-19 = test: Cytotoxicity against human SNB19 cells assessed as cell growth at 10 uM after 48 hrs by sulforhodamine B assay; settings: SNB-19, 48 h, read-out: Activity
UACC-257 = test: Cytotoxicity against human UACC257 cells assessed as cell growth at 10 uM after 48 hrs by sulforhodamine B assay; settings: UACC-257, 48 h, read-out: Activity
HT-29 [2] = test: Cytotoxicity against human HT-29 cells assessed as cell growth at 0.01 uM after 48 hrs by sulforhodamine B assay; settings: HT-29, 48 h, read-out: Activity
IGROV-1 = test: Cytotoxicity against human IGROV1 cells assessed as cell growth at 100 nM after 48 hrs by sulforhodamine B assay; settings: IGROV-1, 48 h, read-out: Activity
CAKI-1 [3] = test: Growth inhibition of human Caki1 cells after 48 hrs by sulforhodamine B assay; settings: CAKI-1, 48 h; for CC50: read-out: LC50 (the source's name)
Procedure, shortened: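 NCI five-dose SRB assay in RPMI 1640 with 5% FBS and 2 mM L-glutamine. Cells were preincubated 24 h, then exposed 48 h at 37 °C to five concentrations (10-fold or half-log serial dilutions from DMSO stocks). TCA fixation, SRB staining, and absorbance at 515 nm followed. IC50 was taken where [(Ti−Tz)/(C−Tz)]×100 = 50, with Tz as time-zero cell density.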

CAKI-1 [4] = test: Cytotoxicity against human Caki1 cells assessed as cell growth at 10 uM after 48 hrs by sulforhodamine B assay; settings: CAKI-1, 48 h, read-out: Activity
786-0 = test: Cytotoxicity against human 786-0 cells assessed as cell growth at 100 nM after 48 hrs by sulforhodamine B assay; settings: 786-0, 48 h, read-out: Activity; procedure, shortened: as §1
M14 = test: Cytotoxicity against human M14 cells assessed as cell growth at 0.01 uM after 48 hrs by sulforhodamine B assay; settings: M14, 48 h, read-out: Activity
SK-OV-3 = test: Cytotoxicity against human SKOV3 cells assessed as cell growth at 0.001 uM after 48 hrs by sulforhodamine B assay; settings: SK-OV-3, 48 h, read-out: Activity
MDA-MB-231 [5] = test: Cytotoxicity against human MDA-MB-231 cells assessed as cell growth at 0.01 uM after 48 hrs by sulforhodamine B assay; settings: MDA-MB-231, 48 h, read-out: Activity
OVCAR-4 = test: Cytotoxicity against human OVCAR4 cells assessed as cell growth at 0.001 uM after 48 hrs by sulforhodamine B assay; settings: OVCAR-4, 48 h, read-out: Activity
T47D [6] = test: Growth inhibition of human T47D cells after 48 hrs by sulforhodamine B assay; procedure, shortened: as §2
MDA-MB-231 [7] = test: Cytotoxicity against human MDA-MB-231 cells assessed as cell growth at 100 nM after 48 hrs by sulforhodamine B assay; settings: MDA-MB-231, 48 h, read-out: Activity
NCI-H522 = test: Cytotoxicity against human NCI-H522 cells assessed as cell growth at 1 uM after 48 hrs by sulforhodamine B assay; settings: NCI-H522, 48 h, read-out: Activity
SF-268 = test: Growth inhibition of human SF268 cells after 48 hrs by sulforhodamine B assay; settings: SF-268, 48 h; for CC50: read-out: LC50 (the source's name); procedure, shortened: as §2
ACHN = test: Cytotoxicity against human ACHN cells assessed as cell growth at 10 uM; settings: read-out: Activity; procedure, shortened: as §3
MDA-MB-435 = test: Cytotoxicity against human MDA-MB-435 cells assessed as cell growth at 100 nM after 48 hrs by sulforhodamine B assay; settings: MDA-MB-435, 48 h, read-out: Activity
T47D [8] = test: Cytotoxicity against human T47D cells assessed as cell growth at 1 uM after 48 hrs by sulforhodamine B assay; settings: read-out: Activity
DU-145 = test: Cytotoxicity against human DU145 cells assessed as cell growth at 0.001 uM after 48 hrs by sulforhodamine B assay; settings: DU-145, 48 h, read-out: Activity
CCRF-CEM = test: Cytotoxicity against human CCRF-CEM cells assessed as cell growth at 10 uM after 48 hrs by sulforhodamine B assay; settings: read-out: Activity; procedure, shortened: as §1
KM12 [9] = test: Cytotoxicity against human KM12 cells assessed as cell growth at 0.001 uM after 48 hrs by sulforhodamine B assay; settings: KM12, 48 h, read-out: Activity
KM12 [10] = test: Cytotoxicity against human KM12 cells assessed as cell growth at 0.01 uM after 48 hrs by sulforhodamine B assay; settings: KM12, 48 h, read-out: Activity
MDA-MB-231 [11] = test: Cytotoxicity against human MDA-MB-231 cells assessed as cell growth at 0.001 uM after 48 hrs by sulforhodamine B assay; settings: MDA-MB-231, 48 h, read-out: Activity
MDA-MB-468 = test: Cytotoxicity against human MDA-MB-468 cells assessed as cell growth at 10 uM after 48 hrs by sulforhodamine B assay; settings: MDA-MB-468, 48 h, read-out: Activity
UACC-62 = test: Cytotoxicity against human UACC62 cells assessed as cell growth at 100 nM after 48 hrs by sulforhodamine B assay; settings: UACC-62, 48 h, read-out: Activity
SF-295 = test: Cytotoxicity against human SF295 cells assessed as cell growth at 0.001 uM after 48 hrs by sulforhodamine B assay; settings: SF-295, 48 h, read-out: Activity
LOX IMVI = test: Cytotoxicity against human LOXIMVI cells assessed as cell growth at 10 uM after 48 hrs by sulforhodamine B assay; settings: read-out: Activity

SMILES	growth at 0.001 µM (BT-549) [%]	GI50 (HT-29 [1]) [µM]	TGI (HT-29 [1]) [µM]	CC50 (HT-29 [1]) [µM]	growth at 10 µM (HCT-15) [%]	growth at 10 µM (SNB-19) [%]	growth at 10 µM (UACC-257) [%]	growth at 0.01 µM (HT-29 [2]) [%]	growth at 0.1 µM (IGROV-1) [%]	GI50 (CAKI-1 [3]) [µM]	TGI (CAKI-1 [3]) [µM]	CC50 (CAKI-1 [3]) [µM]	growth at 10 µM (CAKI-1 [4]) [%]	growth at 0.1 µM (786-0) [%]	growth at 0.01 µM (M14) [%]	growth at 0.001 µM (SK-OV-3) [%]	growth at 0.01 µM (MDA-MB-231 [5]) [%]	growth at 0.001 µM (OVCAR-4) [%]	GI50 (T47D [6]) [µM]	LC50 (T47D [6]) [µM]	also measured
Cc1cc(O)cc(-c2nn(CC#N)cc2-c2ccnc(-c3ccc(Oc4ccccc4)cc3)c2)c1	96	1.83	3.84	8.06	4.26	-93	-93	104	86	1.8	5.78	41	-67	91	96	79	84	110	2.04	39.1	TGI (T47D [6]): 5.81 µM; growth at 0.1 µM (MDA-MB-231 [7]): 85%; growth at 1 µM (NCI-H522): 2%; GI50 (SF-268): 3.96 µM; TGI (SF-268): 15.5 µM; CC50 (SF-268): 41.4 µM; growth at 10 µM (ACHN): 37.6%; growth at 0.1 µM (MDA-MB-435): 89%; growth at 1 µM (T47D [8]): -26%; growth at 0.001 µM (DU-145): 104%; growth at 10 µM (CCRF-CEM): 14%; growth at 0.001 µM (KM12 [9]): 91%; growth at 0.01 µM (KM12 [10]): 94%; growth at 0.001 µM (MDA-MB-231 [11]): 96%; growth at 10 µM (MDA-MB-468): -88%; growth at 0.1 µM (UACC-62): 84%; growth at 0.001 µM (SF-295): 99%; growth at 10 µM (LOX IMVI): -86%
COc1cc(C)cc(-c2nn(CC#N)cc2-c2ccc(-c3cccc(C(C)=O)c3)nc2)c1	99	3.28	18.7	> 100	23.4	19	3	93	88	1.91	10.5	> 100	-18	92	93	86	96	99	2.23	> 100	TGI (T47D [6]): 8.23 µM; growth at 0.1 µM (MDA-MB-231 [7]): 85%; growth at 1 µM (NCI-H522): -14%; GI50 (SF-268): 4.07 µM; TGI (SF-268): 81.4 µM; CC50 (SF-268): > 100 µM; growth at 10 µM (ACHN): 35.4%; growth at 0.1 µM (MDA-MB-435): 11%; growth at 1 µM (T47D [8]): -7%; growth at 0.001 µM (DU-145): 110%; growth at 10 µM (CCRF-CEM): 12%; growth at 0.001 µM (KM12 [9]): 99%; growth at 0.01 µM (KM12 [10]): 96%; growth at 0.001 µM (MDA-MB-231 [11]): 102%; growth at 10 µM (MDA-MB-468): -53%; growth at 0.1 µM (UACC-62): 71%; growth at 0.001 µM (SF-295): 99%; growth at 10 µM (LOX IMVI): 6%
